The subject of assay [1] is Neutrophil. The experiment in a line: Induction of apoptosis in human neutrophils assessed as secondary necrosis at 10 uM after 8 hrs by annexin V/propidium iodide staining based flow cytometric analysis. For orientation: Flow cytometry measures light scatter and fluorescence of single cells or particles in a stream.
The subject of assay [2] is Neutrophil. Description: Induction of apoptosis in human neutrophils assessed as pre-necrotic cells after 6 hrs by annexin V/propidium iodide staining based flow cytometric analysis. The assay is classed as functional, cell-based. In outline:
(§1)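 Neutrophils isolated from peripheral blood of healthy volunteers (>96% purity), resuspended at 5 × 10^6/mL in IMDM with penicillin, streptomycin and 0.1% w/v BSA. Compounds from 50 mM DMSO stocks (final DMSO 0.04–0.12%) were added just before cells, in duplicate, at 37 °C, 5% CO2. Cells were stained with annexin V in Ca-containing HBSS on ice for 10 min in the dark, PI was added, and cells were analysed by flow cytometry. Diff-Quick morphology confirmed results.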

Assay [3] has as its system Neutrophil. Description: Induction of apoptosis in human neutrophils assessed as pre-necrotic cells at 3 to 10 uM after 6 hrs by annexin V/propidium iodide staining based flow cytometric analysis in presence of ODQ. The assay is classed as functional, cell-based. In short, it runs like this:
(§2)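 Human blood neutrophils at 5 × 10^6/mL in IMDM/0.1% BSA with antibiotics were pre-incubated for 15 min with L-NAME (prepared in IMDM) or with ODQ (10 μM; from a 10 mM stock in 0.01% NaOH). Test compounds were then added from DMSO stocks and cells cultured in duplicate at 37 °C, 5% CO2. Apoptosis was read by annexin V/PI flow cytometry.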

Assay [4] has as its system Neutrophil. Description: Induction of apoptosis in human neutrophils assessed as pre-necrotic cells at 3 to 10 uM after 6 hrs by annexin V/propidium iodide staining based flow cytometric analysis in presence of L-NAME. It counts as functional, cell-based. In short, it runs like this: as §2
Assay [5] concerns Neutrophil. The experiment in a line: Induction of apoptosis in human neutrophils at 10 uM by annexin V/propidium iodide staining based flow cytometric analysis. The note with it: TDE = time-dependent effect. It counts as functional, cell-based. In short, it runs like this:
as §1

Assay [6] deals with Neutrophil. The experiment in a line: Induction of apoptosis in human neutrophils assessed as apoptotic cells at 3 uM after 6 hrs by annexin V/propidium iodide staining based flow cytometric analysis. It counts as functional. In short, it runs like this: as §1
Assay [7] concerns Neutrophil. Description: Induction of apoptosis in human neutrophils assessed as viable cells at 3 uM after 6 hrs by annexin V/propidium iodide staining based flow cytometric analysis. The assay is classed as functional. The conditions noted are these: read-out: Activity. In outline:
as §1

The test system of assay [8] is Neutrophil. Description: Induction of apoptosis in human neutrophils assessed as pre-necrotic cells at 3 uM after 6 hrs by annexin V/propidium iodide staining based flow cytometric analysis in presence of PTIO. The assay is classed as functional, cell-based. In outline:
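Healthy-volunteer neutrophils (>96% pure) at 5 × 10^6/mL in IMDM with 0.1% BSA and penicillin/streptomycin, 37 °C, 5% CO2, in duplicate. Co-incubated with the NO scavenger PTIO, made directly in IMDM. Final DMSO 0.04–0.12%. Cells stained with annexin V (1/500 in CaCl2–HBSS binding buffer) 10 min on ice in the dark, then PI added before flow cytometry.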

The test system of assay [9] is Neutrophil. The experiment in a line: Induction of apoptosis in human neutrophils assessed as cellular shrinkage and nuclear pyknosis at 3 uM after 6 hrs by light microscopy analysis. It counts as functional, cell-based. In outline: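 Neutrophils isolated from healthy volunteers' citrated blood by dextran sedimentation and a density gradient (granulocytes at the 70:81 boundary, >96% pure). Cells at 5 × 10^6/mL in IMDM with penicillin/streptomycin and 0.1% BSA, 37 °C, 5% CO2, treated in duplicate. Final DMSO 0.04–0.12%. Cells cytocentrifuged, methanol-fixed 2 min, Diff-Quick stained, and scored for apoptotic morphology at 40× and 100×.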

Assay [10] relates to Neutrophil. Description: Induction of apoptosis in human neutrophils assessed as pre-necrotic cells at 3 uM after 6 hrs by annexin V/propidium iodide staining based flow cytometric analysis. The assay is classed as functional. In short, it runs like this:
as §1

Assay [11] has as its system Neutrophil. Description: Induction of apoptosis in human neutrophils assessed as necrotic cells at 3 uM after 6 hrs by annexin V/propidium iodide staining based flow cytometric analysis. The assay is classed as functional. In short, it runs like this: as §1

Molecules are shown by their SMILES. Calls of active or inactive are those of the source. The calls are words filed in the database; no cut-off is given here.

Regarding `CC[C@H](CO)Nc1nc(NCc2ccc(OCc3no[n+]([O-])c3C(N)=O)cc2)c2ncn(C(C)C)c2n1`, the result in assay [1], in assay [3] and in assay [4] was Active. The Activity result in assay [2] is “Dose-dependent effect”; in assay [5] it was “tde”.

For `CC[C@H](CO)Nc1nc(NCc2ccc(OCCCO[N+](=O)[O-])cc2)c2ncn(C(C)C)c2n1`, the result in [1], in assay [3], in [9] and in assay [4] was Active. The Activity in assay [6] is 86.9%; in assay [2], “Dose-dependent effect”; in assay [5] it was “tde”; in assay [10], 0.017%; in assay [11], 0.63%. The viability at 3 µM in assay [7] turned out to be 12.5%. For the same molecule, the outcome in [8] was inactive.

For `CC[C@H](COC(=O)CCCO[N+](=O)[O-])Nc1nc(NCc2ccccc2)c2ncn(C(C)C)c2n1`, the outcome in assay [1], in [3] and in assay [4] was Active. Moreover, the Activity entry in [2] is “Dose-dependent effect”; in assay [5] it was “tde”.

On to `CC[C@H](CO)Nc1nc(NCc2ccc(OCc3nonc3C(N)=O)cc2)c2ncn(C(C)C)c2n1`, for which the Activity result in assay [2] was “Dose-dependent effect”.

Consider `CC[C@H](CO)Nc1nc(NCc2ccc(OCCCOC)cc2)c2ncn(C(C)C)c2n1`, for which, in [2], the Activity entry is “Dose-dependent effect”. Also, the outcome in [3] and in assay [4] was Active.

As for `CC[C@H](CO)Nc1nc(NCc2ccccc2)c2ncn(C(C)C)c2n1` [SELICICLIB], the result in [1], in [3], in assay [8], in [9] and in [4] was Active. Moreover, the Activity was 6.98% in [6], “tde” in assay [5], 0.033% in assay [10] and 0.386% in [11]. In addition, the viability at 3 µM in assay [7] was determined as 92.6%.

As to `CN1C(=O)[C@]23CC4=CC=C[C@H](O)[C@H]4N2C(=O)[C@@]1(CO)SS3`, the result in [8] was Active.
